PMC10895701 (Nature structural & molecular biology, 2023)

Legend:
OCT1CS [1] = assay: 3H-MPP+ uptake in X. laevis oocytes expressing OCT1CS; type: cell-based; conditions: 30 min uptake
In short: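 Xenopus laevis oocytes injected with 30 ng cRNA, expressed 2–4 days at 17°C. Uptake of 3H-MPP+ (specific radioactivity 0.06 Ci/mmol) over a concentration series, 30 min uptake. Background corrected with water-injected oocytes; radioactivity counted. Kt fitted, reported ± s.e.m.; n=3 biologically independent replicates.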

OCT1CS [2] = assay: 14C-metformin uptake in oocytes expressing OCT1CS; type: cell-based
WT hOCT1 = conditions: cited from earlier work

Structure (SMILES): C[n+]1ccc(-c2ccccc2)cc1 [MPP^+, 1-methyl-4-phenylpyridinium]
- Michaelis constant for transport (Kt) for MPP+ transport (OCT1CS [1]): ~ 50 μM

Structure (SMILES): CN(C)C(=N)N=C(N)N [metformin]
- Kt for metformin (OCT1CS [2]): ~ 3 mM
- Kt for metformin, previous reports (WT hOCT1): 1 to 5 mM
